Screening data as filed in PubChem.
CaV13 FRET inh: Primary screen for inhibitors of IQ motif and Ca2+-dependent inactivation inhibitor domain binding in CACNA1D, Förster resonance energy transfer in living cells, … | HEK cells, CFP/YFP FRET ICDI-IQ, plate reader, 10 min; percent FRET-ratio fall versus neutral wells | actives 0.098% (n = 340,000) | AID 743397 | inhibition, % at 12.3 µM;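 active = mean replicate inhibition of at least 30% and at least 1% of replicates passing that level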;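 note: 0% = median of the neutral control wells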
SIRT5 block: sirtuin-5 (human) deacylase inhibition; Q9NXA8; Purified SirT5, succinyl-peptide AMC, trypsin-coupled fluorescence; inhibition, % at 15 µM; actives 1.1% (n = 330,000); in the data active = inhibition above about 15%
Target sequence (Q9NXA8 whole entry, looked up): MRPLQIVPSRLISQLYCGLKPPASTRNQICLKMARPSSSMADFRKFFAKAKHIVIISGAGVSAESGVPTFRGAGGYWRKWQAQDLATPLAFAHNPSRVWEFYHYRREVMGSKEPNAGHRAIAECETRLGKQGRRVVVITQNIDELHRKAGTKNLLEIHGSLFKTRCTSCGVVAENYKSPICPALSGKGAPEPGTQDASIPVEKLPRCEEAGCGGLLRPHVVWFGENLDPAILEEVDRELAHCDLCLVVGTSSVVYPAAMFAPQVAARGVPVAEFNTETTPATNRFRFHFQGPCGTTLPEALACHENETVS
AF4-AF9 inh: blocks AF4 peptide binding to human AF9. actives 0.47% (n = 350,000). inhibition, % at 10 µM. AlphaScreen, biotin-AF4 peptide binding to FLAG-AF9. P42568. AID 651704;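 active = every replicate reaching a set inhibition limit, whatever the replicate mean, cut at about 25% in these data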;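 note: 0% = plate neutral control median and 100% = total signal loss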
DENV2 CPE: protects cells from dengue virus 2 cytopathic effect; AID 651640; DENV2-infected cells, cytopathic effect rescue, plate reader; actives 1.7% (n = 350,000); CPE inhibition, % at 9.99 µM; in the data active = CPE inhibition above about 20%, passing the limit was not always enough; tested in BHK-21 cells;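 note: 0% = median of neutral control wells and 100% = median of positive control wells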
S100A4 inh HTS: blocks human S100A4 binding to myosin IIA peptide; S100A4/TAMRA-MyoIIA peptide fluorescence polarization; actives 0.14% (n = 360,000); inhibition, % at 10.7 µM;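 active = mean inhibition of at least 70% across replicates, with every replicate also reaching that level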
Target sequence (P26447 whole entry, looked up): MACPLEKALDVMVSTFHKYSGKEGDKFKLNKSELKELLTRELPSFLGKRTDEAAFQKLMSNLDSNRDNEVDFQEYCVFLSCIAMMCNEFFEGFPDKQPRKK
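Test system – S100A4 monomer (human) · Compound – single-point compound testing · Schedule – 5 min incubation before reading · Probe or stimulus – TAMRA-labelled myosin IIA heavy-chain peptide probe, 5 nM · Benchmarks – neutral control DMSO, positive control TFP · Medium – Calcium-containing HEPES buffer, pH 7.2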
Numbers without * were called inactive; ? = inconclusive; . = no result given. Only some compounds are listed: those with a hit (about 2.7% of all), similar ones and a draw of the others.

SMILES | CaV13 FRET inh | SIRT5 block | AF4-AF9 inh | DENV2 CPE | S100A4 inh HTS
O=C(O)C[C@H]1C[C@H]2c3cc(NC(=O)C4CCC4)ccc3O[C@H]2[C@H](CO)O1 | . | -5.5 | -0.2 | -2.9 | 25.2
CCCNC(=O)N1CC2(CCN(S(=O)(=O)CC)CC2)c2c([nH]c3cc(OC)ccc23)[C@@H]1CO | . | 0.6 | 1.8 | 30.6* | -37.9
COc1cccc(N2CCc3c(C)nc4ccc(Cl)cc4c32)c1 | -23.7 | 3.9 | -6.8 | 41.5* | 11.6
CSc1ncc(C(=O)Nc2ccc(C(C)=O)cc2)c(-c2ccccc2)n1 | -20.5 | 21.0* | 0.2 | 2.1 | -4.6
CCCn1c(N)c(C(=O)CSc2nnc(C3CC3)n2Cc2ccccc2)c(=O)n(C)c1=O | -5.2 | -2.2 | 2.6 | -4.4 | 0.6
OCC[C@H]1C[C@@H](O)[C@H](O)[C@]2(Cc3ccccc3CCO2)O1 | -9.8 | -6.2 | 1.5 | 47.4* | -0.5
C[C@@H]1CN([C@@H](C)CO)C(=O)c2cc(NC(=O)Nc3ccc(F)cc3)ccc2O[C@@H](C)CCCCO[C@H]1CN(C)S(=O)(=O)c1ccccc1 | . | 2.5 | -1.4 | 124.3* | -0.2
CCCNC(=O)C[C@@H]1CC[C@H]2[C@@H](COC[C@@H](O)CN2CC2CCCCC2)O1 | . | -2.2 | -2.4 | 2.8 | 9.8
CCCNC(=O)N[C@H]1CC[C@H](CC(=O)NCCc2ccccc2)O[C@@H]1CO | . | -0.9 | -2.6 | -2.1 | 11.9
CN1CCCCN2[C@@H](CO)[C@@H](c3ccc(C#CC4(O)CCCC4)cc3)[C@@H]2C1 | . | -2.9 | 1.0 | 0.2 | 92.0*
CN1c2ccc(-c3ccccc3F)cc2[C@@H]2[C@@H](CCN2C(=O)Nc2cc(F)ccc2F)[C@@H]1CO | . | . | . | 41.6* | .
COc1ccc(C(=O)C[C@@H]2OC[C@H](C)N2S(=O)(=O)c2ccc(C)cc2)cc1OC | -7.3 | 0.0 | . | 56.9* | -1.0
O=C(CSc1nc2ncccc2[nH]1)NC1CCCC1 | -8.2 | 1.0 | 39.7* | -5.3 | -2.2
O=C(C[C@@H]1C=C[C@@H](NS(=O)(=O)c2ccc(F)cc2)[C@@H](CO)O1)NC1CCC1 | . | 6.7 | -1.5 | 1.4 | 2.5
COc1ccc(S(=O)(=O)N(C)C[C@@H]2OCCCC[C@@H](C)Oc3ccc(NC(=O)Nc4ccc(C(F)(F)F)cc4)cc3C(=O)N([C@@H](C)CO)C[C@@H]2C)cc1 | . | 27.5* | -15.9 | 11.0 | 0.1
CCOC(=O)C1CCN(C(=O)c2cccc(Cl)c2)CC1 | -5.2 | . | . | . | .
COc1cc(O)c2c(c1)oc(=O)c1c3cc(O)c(O)cc3oc21 | . | 23.1* | 4.1 | -1.4 | 0.2
CCCCN1CCC(CN2C(=O)C(=O)NC[C@@H]2Cc2ccccc2)CC1 | -9.4 | -1.8 | -1.1 | -2.7 | -15.1
C[C@@H](O)C#Cc1cnc2c(c1)C(=O)N([C@@H](C)CO)C[C@H](C)[C@@H](CN(C)C(=O)CC1CC1)O2 | . | 0.2 | -0.2 | 2.5 | 5.3
COc1ccc(-c2cnc3c(c2)C(=O)N([C@@H](C)CO)C[C@H](C)[C@@H](CN(C)Cc2ccc(C(=O)O)cc2)O3)cc1 | . | 21.0* | -2.0 | ? | -6.7
CC1CCN(CCOc2ccc(OCc3ccccc3)cc2)CC1 | -4.9 | . | 8.8 | 35.6* | 1.1
Cc1ccc(/C=C2\SC(=S)N(CCC(=O)NNC(=O)c3ccc(O)cc3)C2=O)cc1 | -3.1 | -2.7 | -0.1 | -2.0 | 3.6
COc1cc(OC)cc(-c2c(C#Cc3ccsc3)c3cc(-c4cc(OC)c(OC)c(OC)c4)ccc3n2C)c1 | -3.3 | . | -2.5 | 37.9* | -3.8
C[C@@H](NC(=O)C[C@@H]1CC[C@H]2[C@@H](COC[C@H](O)CN2C(=O)Nc2ccccc2)O1)c1ccccc1 | . | -0.3 | -1.2 | 113.2* | -0.8
C[C@H](NC(=O)C[C@@H]1CC[C@H]2[C@@H](COC[C@@H](O)CN2C(=O)Nc2cccc(F)c2)O1)c1ccccc1 | . | 18.9* | -1.8 | -9.7 | 7.6
SMILES | CaV13 FRET inh | SIRT5 block | AF4-AF9 inh | DENV2 CPE | S100A4 inh HTS
O=C(C1CCCC1)N1CC2(C1)[C@H](c1ccccc1)[C@@H](CO)N2Cc1ccc(Cl)cc1 | . | 31.2* | 0.5 | 3.0 | 13.6
COc1ccc(N[C@@H]2CCN3C(=O)c4ccccc4[C@@H]3C[C@H]2O)cc1 | -9.6 | -1.8 | 0.2 | 4.5 | -4.1
O=S1(=O)N[C@@H](Cc2ccccc2)COc2cccc(N3CCCCC3)c21 | -4.3 | 0.1 | 0.9 | 2.8 | -2.4
O=C(Cc1ccccc1)N[C@H]1C=C[C@H](CC(=O)N2CCOCC2)O[C@@H]1CO | . | -1.3 | 0.7 | 1.5 | 10.4
COCC(=O)N(C)C[C@@H]1Oc2cc(C#CC3CC3)ccc2S(=O)(=O)N([C@H](C)CO)C[C@@H]1C | . | -1.2 | -0.5 | 3.0 | -7.0
COCCCNc1oc(-c2ccccc2OC)nc1C#N | -8.7 | . | . | . | .
CN(C)CC#Cc1ccc([C@@H]2[C@@H](CO)N3CCCCN(S(=O)(=O)c4ccccc4F)C[C@H]23)cc1 | . | -2.3 | -3.6 | -0.6 | -1.2
O=C(C[C@@H]1CC[C@H]2[C@@H](COC[C@H](O)CN2C(=O)c2ccncc2)O1)Nc1ccc(-c2ccccc2)cc1 | . | -3.2 | 2.5 | 27.7* | -0.7
CN(C)C(=O)C[C@@H]1CC[C@@H]2[C@H](COC[C@@H](O)CN2CC2CC2)O1 | . | -0.6 | -7.5 | ? | -3.0
O=C(Nc1ccncc1)Nc1ccc(Cl)cc1Cl | . | 0.1 | 0.0 | 71.4* | 28.8
O=C(C[C@@H]1C[C@@H]2c3cc(NC(=O)Nc4ccccc4)ccc3O[C@@H]2[C@@H](CO)O1)NCC1CC1 | . | 0.6 | -1.9 | 10.3 | 14.2
COc1ccc(C(=O)c2ccc3oc(-c4ccc(OC)cc4)c(C#CCCO)c3c2)cc1 | -10.9 | . | . | 78.9* | -1.0
CCCC#Cc1ccc([C@H]2[C@@H](CO)N3CCCCN(CC4CCOCC4)C[C@H]23)cc1 | . | -1.2 | 6.1 | -0.7 | -0.9
